Data set [1] can be described thus: Inhibition of rabbit erythrocyte SAHase by DTNB-coupled assay. Also on record: species or system Oryctolagus cuniculus. Put shortly:
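SAHase hydrolytic activity was measured by DTNB-coupled assay. Enzyme and compound were preincubated in phosphate buffer, pH 8.0, for 10 min before the reaction was started.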

The subject of a further data set is Splenic lymphocyte. Description: Immunosuppressive activity in BALB/c mouse splenic lymphocytes co-cultured with C57BL/6 mouse splenic lymphocytes assessed as inhibition of cell proliferation after 72 hrs by mixed lymphocyte reaction assay. The class given is functional, cell-based. Put shortly:
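Stimulator BALB/c splenic lymphocytes (1 × 10⁷ cells/mL) were γ-irradiated with ⁶⁰Co for 7 min. They were co-cultured with fresh C57BL/6 splenic responder lymphocytes and compound at 25, 50 or 100 μM in RPMI 1640 with FCS for 72 h at 37 °C under 5% CO₂. Cells were then pulsed with [³H]thymidine for another 24 h to read proliferation.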

The nature of data set [2]: Cytotoxicity against BALB/c mouse splenic lymphocytes co-cultured with C57BL/6 mouse splenic lymphocytes assessed as reduction of cell viability after 72 hrs. The data set is classed as cell-based, Splenic lymphocyte. The note with it: BALB/c and C57BL/6, mouse.

Molecules are shown by their SMILES. The source made the active and inactive calls. No cut-off for these calls is given here. Where only a bound is given, the exact number is not on record here.

In general, IC50 refers to the midpoint of a concentration-inhibition curve. Broadly, the CC50 is the concentration at which the toxic effect on the cells reaches its halfway point.

`COC(=O)C(=O)CCn1cnc2c(N)ncnc21` yielded a 50% inhibitory concentration (IC50) in data set [1] of 194 µM. The outcome with Splenic lymphocyte was Active. Besides, in data set [2], the CC50 at 72 h is greater than 1000 µM.
For `COC(=O)[C@H](O)CCn1cnc2c(N)ncnc21`, in that order: 61.3 µM, “Active” and greater than 1000 µM.
For `COC(=O)C(O)CCn1cnc2c(N)ncnc21` (racemic), in that order: 24.4 µM, “Active” and greater than 1000 µM.
On to `COC(=O)[C@@H](O)CCn1cnc2c(N)ncnc21`, for which the IC50 in data set [1] was 21.2 µM. The result in the data set with Splenic lymphocyte was Active. In addition, the half-maximal cytotoxic concentration (CC50) at 72 h in data set [2] was greater than 1000 µM.

The values above are taken from ChEMBL document CHEMBL1142455, “Synthesis and biological evaluation of immunosuppressive agent DZ2002 and its stereoisomers” (Bioorg Med Chem, 2008).
